Screening data deposited in PubChem by several laboratories.
A selection: hits, their analogues and other compounds. The true share with any hit is near 3.4%.
IMP-1 inhibitor – blocks Pseudomonas aeruginosa IMP-1 metallo-beta-lactamase. purified IMP-1, nitrocefin hydrolysis, epi-absorbance fluorescence. inhibition, % at 5.6 µM. actives 0.45% (n = 290,000). AID 1556;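 active means inhibition above the mean plus 3 SD of all compounds in the same screening run, cut at about 4.5% in these data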;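 further: 0% = IMP-1 with DMSO and 100% = DMSO wells lacking enzyme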
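Test system: recombinant IMP-1 enzyme, purified / Medium: HEPES buffer pH 7.1 with ZnSO4 and Brij 35 / Doses: single dose, 5.6 µM / Times: 25 °C, 15 min preincubation, 25 min reaction / Detection: Epi-absorbance via hydrolysed-nitrocefin quenching of white-plate fluorescence, 480/530 nm, EDTA stop / Evaluation: percent inhibition from optical density relative to buffer-blank wells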
CHT inh – human CHT choline transport inhibition; AID 488975; CHT-expressing cells, membrane potential dye, choline response; stronger effect = lower value; actives 0.86% (n = 310,000); B-score at 10 µM;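 active means B-score over 3 SD under the library average, and starting fluorescence ratio not unusually high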;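 further: choline stimulus applied at its EC90 after an EC20 pre-addition; B-score computed on integrated fluorescence ratio after choline addition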
Target sequence (Q9GZV3 whole entry, looked up): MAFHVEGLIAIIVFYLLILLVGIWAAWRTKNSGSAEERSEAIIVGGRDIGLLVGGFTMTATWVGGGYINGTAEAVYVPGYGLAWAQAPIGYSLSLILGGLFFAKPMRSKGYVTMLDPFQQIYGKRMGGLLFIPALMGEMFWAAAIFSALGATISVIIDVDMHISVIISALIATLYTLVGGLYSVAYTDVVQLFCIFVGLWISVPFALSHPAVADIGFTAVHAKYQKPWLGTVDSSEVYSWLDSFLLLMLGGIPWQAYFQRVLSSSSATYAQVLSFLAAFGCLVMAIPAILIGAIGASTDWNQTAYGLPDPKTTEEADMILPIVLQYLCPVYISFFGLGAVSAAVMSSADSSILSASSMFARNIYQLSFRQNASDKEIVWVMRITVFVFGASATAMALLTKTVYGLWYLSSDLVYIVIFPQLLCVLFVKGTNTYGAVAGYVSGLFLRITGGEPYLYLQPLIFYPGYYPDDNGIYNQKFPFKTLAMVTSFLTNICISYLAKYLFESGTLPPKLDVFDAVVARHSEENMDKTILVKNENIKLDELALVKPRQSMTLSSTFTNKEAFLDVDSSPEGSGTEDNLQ
CHT PAM – human CHT allosteric activation | B-score at 10 µM | Q9GZV3 | CHT-expressing cells, membrane potential dye, choline EC20; stronger effect = higher value; LV-AA mutant CHT in HEK293 cells | actives 0.49% (n = 310,000) | AID 488977;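 active means initial fluorescence not abnormally high and integrated response B-score, plate-corrected, over 3 SD above library mean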
VIM-2 inhibitor – blocks Pseudomonas aeruginosa VIM-2 metallo-beta-lactamase; purified VIM-2, nitrocefin hydrolysis, epi-absorbance fluorescence; inhibition, % at 5.6 µM; actives 0.89% (n = 290,000);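 active means inhibition above the mean of all tested compounds plus 3 SD, cutoff set per screening run, cut at about 7.5% in these data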;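 further: red hydrolysis product quenches plate fluorescence so inhibitors raise well fluorescence; 0% = enzyme with DMSO and 100% = DMSO without enzyme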
ANO1 activ – mouse TMEM16A channel activation, primary screen; Q8BHY3; HEK293 TMEM16A/YFP-H148Q/I152L, iodide quench fluorescence; stronger effect = lower value; B-score at 10 µM; actives 0.3% (n = 340,000);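 active means fluorescence-ratio B-score plate-corrected deviation score at least 3 library SD below zero, with starting fluorescence score within 5 deviations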;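 further: channel opened by trigger with iodide after compound preincubation; score built on the fluorescence ratio of max minus min over baseline; more negative score means more quench and so TMEM16A activation or potentiation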
ANO1 block – mouse TMEM16A channel inhibition, primary screen; Q8BHY3; HEK293 TMEM16A/YFP iodide influx fluorescence, ionomycin; normalized B-score (activity score, 25-100; higher = stronger inhibition) at 10 µM; actives 1.2% (n = 310,000); AID 588511;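 active means ratio plate-corrected score three or more library SD toward inhibition, starting fluorescence score within five deviations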;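 further: score derived from kinetic fluorescence span divided by baseline fluorescence per well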
CHT block conf – human CHT inhibition, confirmatory screen | shares compounds with CHT inh | CHT-expressing cells, choline membrane potential dye; LV-to-AA substituted CHT, HEK293 cells | CHT activity remaining % of control (stronger effect = lower value), % at 10 µM | actives 70% (n = 2,400);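 active means choline transporter activity left, mean of duplicates at 10 µM, below buffer-only control mean minus 3 SD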;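 further: depolarization triggered by choline at its EC90 following an EC20 pre-addition; 0% = hemicholinium-3 full block and 100% = buffer-only control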
HEK293 MPD ctr – activity in parental HEK293 cells lacking CHT | AID 493222 | membrane potential dye, choline response; active = decrease or increase beyond buffer ±3SD | membrane potential ratio readout (active if shifted either direction beyond buffer ±3SD; no single direction) at 10 µM | actives 4% (n = 2,400) | shares compounds with CHT inh;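 further: parental cells lack the transporter so any hit is non-specific; ratio is peak minus trough fluorescence over baseline after EC90 choline challenge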
* hit, by the source's call; i = inactive; · = no result shown.

SMILES	IMP-1 inhibitor	CHT inh	CHT PAM	VIM-2 inhibitor	ANO1 activ	ANO1 block	CHT block conf	HEK293 MPD ctr
COC(=O)c1ccc(C)c(NS(=O)(=O)c2ccc(C)c([N+](=O)[O-])c2)c1	-3	i	i	-3	i	i	·	·
Cc1cc(C)n2nc(SCc3cccc(S(=O)(=O)N(C)C)c3)nc2n1	-4	-5.3*	i	-1	i	i	68%*	i
O=C(Nc1ccc(OCc2ccccc2)cc1)Nc1ccccc1C(=O)NCCCN1CCOCC1	0	-5*	i	1	i	i	44%*	i
COc1ccccc1S(=O)(=O)Nc1cccc(-c2nnc3n2CCCCC3)c1	1	i	i	-1	i	i	·	·
CC(C)Oc1ccc(/C=N/NC(=O)C(CSCc2ccccc2)NC(=O)c2ccc([N+](=O)[O-])cc2)cc1 (configuration not stated)	-1	-5.5*	i	-4	i	i	i	i
N#Cc1nc(COc2ccc(F)cc2)oc1N1CCCC1	-1	i	i	-4	i	i	·	·
O=C(NCc1nnc(SCC(=O)N2CCN(c3ccccc3)CC2)o1)c1c(F)cccc1F	-1	i	i	1	i	i	·	·
CC#CCN(CC#CC)S(=O)(=O)c1ccc(-n2cnnn2)c(OC)c1	-3	-6.8*	i	1	i	i	59%*	i
CC(=O)C1=C(O)C=C(c2ccco2)CC1c1ccco1 (configuration not stated)	0	-5.1*	i	-4	i	i	i	i
Cc1nc(CN(C)C(=O)c2cc(COc3c(F)cccc3F)on2)cs1	-2	i	i	-3	i	i	·	·
Cc1occc1-c1nnc(SCC(=O)N2CCCC(C)C2)o1 (configuration not stated)	·	·	·	·	i	·	·	·
c1ccc(-c2nc(-c3ccncc3)no2)cc1	-1	i	i	-1	i	i	·	·
COc1cc(C(=O)NCC(=O)N2CCN(S(=O)(=O)c3ccccc3C(F)(F)F)CC2)cc(OC)c1OC	·	·	·	·	i	·	·	·
Cc1c(NC(=O)COc2ccc(C(C)C)cc2)c(=O)n(-c2ccccc2)n1C	-3	i	i	-4	i	i	·	·
Cc1onc(-c2ccccc2)c1C(=O)OCCOc1cccc(Cl)c1	-2	i	i	-1	i	i	·	·
COCCN(CC(=O)Nc1cccc(C)c1C)C(=O)C1(c2ccc(Cl)cc2)CCC1	·	·	·	·	i	·	·	·
CCOc1ccc(NC(=O)CN(C)C(=O)c2sccc2-c2ccccc2)cc1OCC	·	·	·	·	i	·	·	·
CCC(C(=O)NCCCN1CC(C)CC(C)C1)n1nc(C)c2sc3ccccc3c2c1=O (configuration not stated)	-2	-8.8*	i	-1	i	i	16%*	i
COc1ccc(C(=O)NCc2nc(C)c(C)s2)cc1OC1CCN(C(C)C)CC1	-4	-13*	i	-3	i	i	3.8%*	i
O=C(c1ccc(NS(=O)(=O)c2ccc3[nH]c(=O)[nH]c3c2)cc1)N1CCN(c2ccccc2O)CC1	·	i	i	·	i	i	·	·
Cc1nc2ccccc2c2oc(C(=O)N3CCc4ccccc4C3)cc12	-4	i	i	4	i	i	·	·
COC(=O)c1ccccc1NC(=O)CSc1nc2cccnc2n1C	-4	-5.9*	i	-4	i	i	i	i
COc1ccc2c(c1)sc1nc(=O)ccn12	-6	i	i	-4	i	i	·	·
Nc1ccccc1C(=O)NC1CCCNC1=O (configuration not stated)	·	-16*	i	·	i	i	i	i
COc1ccc(C(=O)OCC(=O)NC(C)CCc2ccccc2)c(OC)c1 (configuration not stated)	-2	-5.7*	i	1	i	i	i	i
SMILES	IMP-1 inhibitor	CHT inh	CHT PAM	VIM-2 inhibitor	ANO1 activ	ANO1 block	CHT block conf	HEK293 MPD ctr
O=C(C1CCCN(c2ncnc3c2nc2n3CCCCC2)C1)N1CCN(c2ccccc2)CC1 (configuration not stated)	-2	-6.4*	i	0	i	i	15%*	i
C=CC[C@]12C=C(OC)C(=O)C=C1O[C@@H](c1ccc3c(c1)OCO3)[C@H]2C	·	i	i	·	i	i	·	·
Cc1cc(SCC(=O)NCC(c2cccs2)N2CCOCC2)c(C)cc1Br (configuration not stated)	·	i	i	·	i	i	·	·
O=C(/C=C/c1cn(-c2ccccc2)nc1-c1cccs1)NCCN1CCOCC1	-2	-7.1*	i	-2	i	i	i	i
O=C(C[n+]1cc(Br)cc2ccccc21)c1ccc(Br)cc1	0	-5.7*	i	1	i	i	30%*	i
CCCCN(CC)CCNC(=O)C1CCN(S(=O)(=O)c2cccc3nsnc23)CC1	-3	i	i	-1	i	i	·	·
CC1CN(C(=O)CCC(=O)NC(C)c2ccccc2)c2cc(Cl)ccc2O1 (configuration not stated)	0	i	i	1	i	i	24%*	i
O=C(COC(=O)c1cc(S(=O)(=O)N2CCCC2)ccc1O)Nc1ccc(S(=O)(=O)N2CCOCC2)cc1	-3	i	i	-2	i	i	·	·
O=C(O)CC(NC(=O)c1sc2ccccc2c1Cl)c1ccc(OC2CCCC2)cc1 (configuration not stated)	-2	-5.2*	i	-2	i	i	28%*	i
C[n+]1ccccc1/C=C/c1ccccc1Cl	0	i	i	0	i	i	·	·
Cc1ccc(-c2nnc(N3CC(C)OC(C)C3)c3ccccc23)cc1 (configuration not stated)	-4	-7.5*	i	-6	i	i	59%*	i
C#CC[N+]1(CC#Cc2ccccc2)CCCC1	-2	i	i	-1	i	i	·	·
COc1ccc(C2=NN(c3nc(C(=O)O)cs3)C(O)(C(F)(F)F)C2)c(OC)c1 (configuration not stated)	-2	-8.9*	i	-1	i	i	42%*	i
Cc1cccc(-n2c(-c3ccncc3)n[nH]c2=S)c1C	-3	i	i	-1	i	i	·	·
CC(=O)NCCNC(=O)c1ccc(CSc2nc3ccccc3s2)cc1	-3	i	i	1	i	i	·	·
Cc1ccc[n+](CC(=O)c2ccc(-c3ccccc3)cc2)c1	-3	-11*	i	-3	i	i	i	i
